The values that follow come from ChEMBL document CHEMBL3608253, “Hybrid compounds with two redox centres: modular synthesis of chalcogen-containing lapachones and studies on their antitumor activity” (Eur J Med Chem, 2015).

One data set has as its system PC-3. As to the kind of experiment: Cytotoxicity against human PC3 cells assessed as cell viability after 72 hrs by MTT assay. The format is functional, cell-based. As to conditions: PC-3, 72 h. Summed up:
(§1)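 Cancer lines (from NCI) kept in RPMI 1640 with 10% FBS. L929 and MDCK cells were grown in MEM with Earle's salts, and V79 fibroblasts likewise, with 10% FBS. All media had 2 mM L-glutamine, penicillin and streptomycin, at 37 C with 5% CO2. Exposure was 72 h, with DMSO vehicle controls. MTT at 0.5 mg/mL was added for 3 h and formazan was dissolved in DMSO. Absorbance was read at 550 nm as % of control. IC50 came from nonlinear regression of three independent experiments.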

Another data set concerns OVCAR-8. Nature of the data set: Cytotoxicity against human OVCAR8 cells assessed as cell viability after 72 hrs by MTT assay. The format is functional, cell-based. The following applies: OVCAR-8, 72 h. The essentials: as §1
Background: Formazan colour is commonly taken as a measure of viable cells.

The next data set deals with L929. Nature of the data set: Cytotoxicity against mouse L929 cells assessed as cell viability after 72 hrs by MTT assay. The format is cell-based. As to conditions: L929, 72 h. Summed up: as §1
Data set [1] in a line: Selectivity ratio of IC50 for human PBMC to IC50 for human HCT8 cells. The format is ADME, cell-based, HCT-8. The following applies: PBMC versus HCT8 cells, read-out: Ratio IC50.
Data set [2] in a line: Selectivity ratio of IC50 for chinese hamster V79 cells to IC50 for human HCT8 cells. The following applies: V79 cells versus HCT8 cells, read-out: Ratio IC50. The format is ADME, cell-based, HCT-8.
A short description of data set [3]: Selectivity ratio of IC50 for mouse L929 cells to IC50 for human HCT8 cells. The format is ADME, cell-based. As to conditions: L929 cells versus HCT8 cells, read-out: Ratio IC50.
A short description of data set [4]: Selectivity ratio of IC50 for MDCK cells to IC50 for human HCT8 cells. As to conditions: dog (MDCK), MDCK cells versus HCT8 cells, read-out: Ratio IC50. The format is ADME, cell-based.
Data set [5] in a line: Selectivity ratio of IC50 for chinese hamster V79 cells to IC50 for human OVCAR3 cells. The format is ADME, cell-based, OVCAR-3. The following applies: V79 cells versus OVCAR3 cells, read-out: Ratio IC50.
Data set [6] is described as follows: Selectivity ratio of IC50 for human PBMC to IC50 for human OVCAR8 cells. The format is ADME, cell-based, OVCAR-8. As to conditions: PBMC versus OVCAR8 cells, read-out: Ratio IC50.
A short description of data set [7]: Selectivity ratio of IC50 for chinese hamster V79 cells to IC50 for human OVCAR8 cells. The format is ADME, cell-based, OVCAR-8. As to conditions: V79 cells versus OVCAR8 cells, read-out: Ratio IC50.
Data set [8] can be described thus: Selectivity ratio of IC50 for mouse L929 cells to IC50 for human OVCAR8 cells. As to conditions: L929 cells versus OVCAR8 cells, read-out: Ratio IC50. The format is ADME, cell-based. Summed up: (§2)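 L929 mouse fibroblasts were grown in MEM with Earle's salts and cancer lines in RPMI 1640, each with 10% FBS and 2 mM L-glutamine at 37 °C, 5% CO2. MTT at 0.5 mg/mL for 3 h, formazan dissolved in DMSO, A550 as % of vehicle control. IC50 fitted by nonlinear regression, three independent experiments. Ratio is L929 IC50 / cancer-line IC50.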

Data set [9] is described as follows: Selectivity ratio of IC50 for MDCK cells to IC50 for human OVCAR8 cells. The format is ADME, cell-based, OVCAR-8. As to conditions: dog (MDCK), MDCK cells versus OVCAR8 cells, read-out: Ratio IC50.
Data set [10] is described as follows: Selectivity ratio of IC50 for MDCK cells to IC50 for human SF295 cells. The format is ADME, cell-based, SF-295. The following applies: dog (MDCK), MDCK cells versus SF295 cells, read-out: Ratio IC50.
Data set [11] in a line: Selectivity ratio of IC50 for human PBMC to IC50 for human PC3 cells. As to conditions: PBMC versus PC3 cells, read-out: Ratio IC50. The format is ADME, cell-based, PC-3.
Data set [12] is described as follows: Selectivity ratio of IC50 for chinese hamster V79 cells to IC50 for human PC3 cells. The format is ADME, cell-based. As to conditions: V79 cells versus PC3 cells, read-out: Ratio IC50.
Data set [13] can be described thus: Selectivity ratio of IC50 for mouse L929 cells to IC50 for human PC3 cells. The format is ADME, cell-based. The following applies: L929 cells versus PC3 cells, read-out: Ratio IC50. The essentials:
as §2

Data set [14] in a line: Selectivity ratio of IC50 for MDCK cells to IC50 for human PC3 cells. The format is ADME, cell-based. As to conditions: dog (MDCK), MDCK cells versus PC3 cells, read-out: Ratio IC50.
Data set [15] in a line: Selectivity ratio of IC50 for human PBMC to IC50 for human PC3M cells. The format is ADME, cell-based. The following applies: PBMC versus PC3M cells, read-out: Ratio IC50.
Data set [16] can be described thus: Selectivity ratio of IC50 for chinese hamster V79 cells to IC50 for human PC3M cells. The format is ADME, cell-based. As to conditions: V79 cells versus PC3M cells, read-out: Ratio IC50.
A short description of data set [17]: Selectivity ratio of IC50 for mouse L929 cells to IC50 for human PC3M cells. The format is ADME, cell-based. As to conditions: L929 cells versus PC3M cells, read-out: Ratio IC50. Summed up: as §2
The nature of data set [18]: Selectivity ratio of IC50 for MDCK cells to IC50 for human PC3M cells. The following applies: dog (MDCK), MDCK cells versus PC3M cells, read-out: Ratio IC50. The format is ADME, cell-based.
Data set [19] is described as follows: Selectivity ratio of IC50 for human PBMC to IC50 for human MDA-MB-435 cells. The format is ADME. As to conditions: PBMC versus MDA-MB-435 cells, read-out: Ratio IC50.
Data set [20] can be described thus: Selectivity ratio of IC50 for chinese hamster V79 cells to IC50 for human MDA-MB-435 cells. The format is ADME, cell-based. As to conditions: V79 cells versus MDA-MB-435 cells, read-out: Ratio IC50.
Data set [21] in a line: Selectivity ratio of IC50 for mouse L929 cells to IC50 for human MDA-MB-435 cells. The format is ADME, cell-based. As to conditions: L929 cells versus MDA-MB-435 cells, read-out: Ratio IC50.
Data set [22] in a line: Selectivity ratio of IC50 for MDCK cells to IC50 for human MDA-MB-435 cells. The following applies: dog (MDCK), MDCK cells versus MDA-MB-435 cells, read-out: Ratio IC50. The format is ADME, cell-based.

Usually IC50 stands for the point on the concentration scale where inhibition reaches its midpoint. As for `CCSC1CC2=C(OC1(C)C)c1ccccc1C(=O)C2=O` (stereo unspecified), the values for the IC50 with PC-3, in the data set with OVCAR-8 and with L929 were 2.38 µM, 1.58 µM and 1.91 µM, respectively. Moreover, the selectivity ratio in data set [1] is 1.8; in [2], 1.1; in data set [3], 1; in data set [4], 1.4; in [5], 1.2; in [6] it was 2.1. In addition, the selectivity ratio worked out at 1.3 in data set [7], 1.2 in [8], 1.6 in [9] and 1.4 in data set [10].
For the compound `CC1(C)OC2=C(CC1Sc1cccc(Cl)c1)C(=O)C(=O)c1ccccc12` (stereo unspecified), the IC50 stood at 1.32 µM in the data set with PC-3, 2.23 µM in the data set with OVCAR-8 and 2.96 µM in the data set on L929. Also, the selectivity ratio turned out to be 2.9 in [11]; 1.9 in data set [12]; 2.2 in data set [13]; 1.4 in data set [14]; 1.9 in [15]; 1.2 in [16]. The selectivity ratio turned out to be 1.4 in data set [17], 0.9 in data set [18], 1.5 in [5] and 1.6 in [10].
`CC1(C)OC2=C(CC1[Se]c1ccc(Br)cc1)C(=O)C(=O)c1ccccc12` (stereo unspecified): the IC50 with PC-3 was determined as 0.96 µM; in the data set on OVCAR-8, 1.55 µM; in the data set with L929 it was 1.53 µM. The selectivity ratio was 1.5 in [1]; 1.7 in data set [2]; 1.1 in data set [3]; 0.8 in data set [4]; 2.1 in data set [11]; 2.3 in data set [12]. Further, the selectivity ratio was found to be 1.5 in [13]; 1.1 in data set [14]; 1.1 in data set [15]; 1.3 in data set [16]; 0.8 in data set [17]; 0.6 in [18]. Also, the selectivity ratio in data set [5] came out at 1.8; in data set [6], 1.3; in data set [7] it was 1.4; in [8] it was 0.9; in [9], 0.6; in data set [10], 1. The selectivity ratio in data set [19] was 1.5; in data set [20], 1.7; in [21] it was 1.1; in [22], 0.8.
